This is an account of results in ChEMBL document CHEMBL4251734, “Study on Liposomal Encapsulation of New Bodipy Sensitizers for Photodynamic Therapy” (ACS Med Chem Lett, 2018).

Data set [1] deals with SK-OV-3. The data set is described as follows: Photocytotoxicity in human SKOV3 cells assessed as cell death at 0.1 to 1 uM incubated for 6 hrs followed by PDT-1200 light irradiation at 20 J/cm2 measured after 16 hrs by MTT assay. The data set is classed as functional, cell-based. An outline of the steps: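 Free photosensitizer, not encapsulated in liposomes, was added to SK-OV-3 cells. The cells were then exposed to light at 20 J cm^-2, a dose chosen from a preliminary light-dose series. A dark plate served as the control. Viability was read by MTT, and IC50 was taken as the PS concentration killing 50% of cells. Each light treatment was done in triplicate.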

The subject of data set [2] is SK-OV-3. In words: Photocytotoxicity in human SKOV3 cells assessed as cell death incubated for 6 hrs followed by PDT-1200 light irradiation at 20 J/cm2 measured after 16 hrs using liposome-encapsulated compound by MTT assay. In kind it is functional, cell-based. Conditions: SK-OV-3, light or radiation study. The gist of the method:
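Photosensitizer was loaded into egg phosphatidylcholine/DOPE liposomes (mole ratio EPC:DOPE:PS 70:25:5). Loaded PS was quantified by absorbance in DMSO against standard curves. SK-OV-3 cells were treated and irradiated at 20 J cm^-2, with a dark plate as the control. Viability was read by MTT. IC50 was taken as the PS concentration killing 50% of cells. Triplicate.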

Data set [3] in a line: Dark toxicity in human SKOV3 cells assessed as cell death at 0.1 to 1 uM incubated for 6 hrs using liposome-encapsulated compound by MTT assay. The data set is classed as cell-based. Conditions: sk-ov-3, 6 h. The gist of the method:
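Liposomes of egg phosphatidylcholine, DOPE and photosensitizer at mole ratio 70:25:5. The PS content of the liposomes was estimated from absorbance after dissolving them in DMSO, read against standard curves of each pure PS in DMSO. Treated SK-OV-3 plates were kept shielded from all light, including stray light, as the dark control. Viability was read by MTT. Triplicate.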

Activity calls are given as the source filed them. The rule behind the calls is not given here.

As to `COc1ccc(/C=C/C2=[N+]3C(=C(c4ccc([N+](=O)[O-])cc4)c4c(C)c(I)c(/C=C/c5ccc(OC)c(OC)c5)n4[B-]3(F)F)C(C)=C2I)cc1OC`, in data set [1], the result was inactive. In data set [2], the IC50 worked out at 350 nM. For the same compound, the Activity result in data set [3] is listed as “Non-Toxic”.
For `C=Cc1c(C)c2cc3nc(c(CC(=O)O)c4[nH]c(cc5nc(cc1[nH]2)C(C)=C5CC)c(C)c4C(=O)O)[C@@H](CCC(=O)O)[C@@H]3C` [CHLORIN E6], the IC50 in data set [2] is 390 nM.
Regarding `COc1cc(/C=C/C2=[N+]3C(=C(c4ccc([N+](=O)[O-])cc4)c4c(C)c(I)c(/C=C/c5cc(OC)c(OC)cc5[N+](=O)[O-])n4[B-]3(F)F)C(C)=C2I)c([N+](=O)[O-])cc1OC`, the outcome in data set [1] was inactive. Moreover, in data set [2], the IC50 worked out at 860 nM. Further, the Activity result in data set [3] is on record as “Non-Toxic”.
The corresponding values for `COc1ccc(/C=C/C2=[N+]3C(=C(c4ccccc4)c4c(C)c(I)c(/C=C/c5ccc(OC)c(OC)c5)n4[B-]3(F)F)C(C)=C2I)cc1OC` are “inactive”, 880 nM and “Non-Toxic”.
The corresponding values for `CC1=C(I)C(/C=C/c2ccccc2OCc2ccccn2)=[N+]2C1=C(c1ccc([N+](=O)[O-])cc1)c1c(C)c(I)c(/C=C/c3ccccc3OCc3ccccn3)n1[B-]2(F)F` are “inactive”, 650 nM and “Non-Toxic”.
